# According to paper PMC4298165 (Cell, 2014):
# T1: apical domain of CCT3 (ApiCCT3) (UniProt P49368 210-380)
# T1 sequence (looked up): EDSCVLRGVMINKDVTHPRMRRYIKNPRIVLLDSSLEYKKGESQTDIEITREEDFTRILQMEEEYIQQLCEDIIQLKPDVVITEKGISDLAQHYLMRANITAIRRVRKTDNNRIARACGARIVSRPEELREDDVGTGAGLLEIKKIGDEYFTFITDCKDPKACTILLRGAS
# B1: Y274A (protein)
# chain: MMGHRPVLVLSQNTKRESGRKVQSGNINAAKTIADIIRTCLGPKSMMKMLLDPMGGIVMTNDGNAILREIQVQHPAAKSMIEISRTQDEEVGDGTTSVIILAGEMLSVAEHFLEQQMHPTVVISAYRKALDDMISTLKKISIPVDISDSDMMLNIINSSITTKAISRWSSLACNIALDAVKMVQFEENGRKEIDIKKYARVEKIPGGIIEDSCVLRGVMINKDVTHPRMRRYIKNPRIVLLDSSLEYKKGESQTDIEITREEDFTRILQMEEEAIQQLCEDIIQLKPDVVITEKGISDLAQHYLMRANITAIRRVRKTDNNRIARACGARIVSRPEELREDDVGTGAGLLEIKKIGDEYFTFITDCKDPKACTILLRGASKEILSEVERNLQDAMQVCRNVLLDPQLVPGGGASEMAVAHALTEKSKAMTGVEQWPYRAVAQALEVIPRTLIQNCGASTIRLLTSLRAKHTQENCETWGVNGETGTLVDMKELGIWEPLAVKLQTYKTAVETAVLLLRIDDIVSGHKKKGDDQSRQGGAPDAGQE
# B2: HIV protein p6 (natural protein)
# chain: LQSRPEPTAPPEESFRSGVETTTPPQKQEPIDKELYPLTSLRSLFGNDPSSQ
# B3: tubulin: full length physiological substrate of TRiC (protein)
# chain: MREIIHISTGQCGNQIGAAFWETICGEHGLDFNGTYHGHDDIQKERLNVYFNEASSGKWVPRSINVDLEPGTIDAVRNSAIGNLFRPDNYIFGQSSAGNVWAKGHYTEGAELVDSVMDVIRREAEGCDSLQGFQITHSLGGGTGSGMGTLLISKIREEFPDRMMATFSVLPSPKTSDTVVEPYNATLSVHQLVEHSDETFCIDNEALYDICQRTLKLNQPSYGDLNNLVSSVMSGVTTSLRYPGQLNSDLRKLAVNLVPFPRLHFFMVGYAPLTAIGSQSFRSLTVPELTQQMFDAKNMMAAADPRNGRYLTVAAFFRGKVSVKEVEDEMHKVQSKNSDYFVEWIPNNVQTAVCSVAPQGLDMAATFIANSTSIQELFKRVGDQFSAMFKRKAFLHWYTSEGMDELEFSEAESNMNDLVSEYQQYQEATVEDDEEVDENGDFGAPQNQDEPITENFE
# How the values were obtained:
# [1] = test system: TRiC; assay: Crosslinking-mass spectrometry; format: binding; details: DSS crosslinking, trypsin, tandem MS, xQuest
# Outline: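 Intact TRiC crosslinked with DSS to full-length actin, tubulin or HIV Gag. Crosslinked samples were trypsin-digested and enriched for crosslinked species before MS. Crosslink sites on CCT subunits were mapped onto the apical-domain structure.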
# [2] = test system: ApiCCT3; format: binding; details: 15N-1H HSQC
# [3] = test system: ApiCCT3; assay: NMR chemical-shift mapping, 15N-labeled p6 with unlabeled ApiCCT3; format: binding; details: 15N-1H HSQC, 0, 2.5, 5 and 10-fold excess ApiCCT3
# Outline: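 Recombinant p6 was expressed with 15N/13C isotope labeling and purified. Chemical-shift mapping used 300 µM protein samples on an 800 MHz spectrometer with a cryogenic probe.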
# [4] = test system: intact purified TRiC; assay: NMR chemical shift perturbation of 15N p6 with intact purified TRiC; format: binding; details: Fig. S4D
# [5] = test system: endogenous TRiC; assay: Biotin affinity isolation from HEK293 extracts and TRiC immunoblot; format: binding, human; details: biotinylated peptide, HEK293 extract, immunoblot against CCT5 and CCT2
# [6] = test system: CCT3; details: cited from earlier work
# [7] = test system: p6; assay: SPR kinetics of ApiCCT3 alanine mutants on immobilized p6; format: binding, HIV; details: 31 surface-exposed residues substituted
# [8] = target: T1, apical domain of CCT3 (ApiCCT3); assay: SPR
molecule,measurement,setting,value
actin,location of heterotypic TRiC crosslinks,[1],localized to substrate determinants previously implicated in TRiC binding
p6: 54 amino acid long HIV protein p6 (LQSRPEPTAPPEESFRSGVETTTPPQKQEPIDKELYPLTSLRSLFGNDPSSQ),chemical shift perturbation of 15N-ApiCCT3,"[2]; 300 µM protein sample, 800 MHz, 0, 5, 10, 20-fold excess p6 (Fig. 2)",concentration-dependent shifts in a specific subset of peaks
same,number of ApiCCT3 peaks perturbed weakly,[2]; > 0.1 p.p.m.,4 peaks
same,number of ApiCCT3 peaks strongly perturbed,[2]; > 0.2 p.p.m.,5 peaks
same,chemical shift perturbation of 15N-p6 by ApiCCT3,[3],concentration-dependent chemical shift perturbation in a subset of peaks
same,chemical shift perturbation of 15N p6 by intact TRiC,[4],the same subset of p6 residues was affected upon addition of intact TRiC
same,binding to endogenous TRiC,[5],bound TRiC
same,association with CCT3,[6],associate directly with subunit CCT3 of TRiC
B1,impact of Ala substitution in ApiCCT3 on p6 binding,[7],no impact on p6 binding
B2,Kd,[8],250 to 500 nM
B3,crosslinks to TRiC subunits,[1],crosslinked to multiple TRiC subunits through specific regions in the polypeptide
same,location of heterotypic TRiC crosslinks,[1],localized to substrate determinants previously implicated in TRiC binding
